Assay results: ChEMBL document CHEMBL1133978, “Potent peptide alpha-ketohydroxamate inhibitors of recombinant human calpain I” (Bioorg Med Chem Lett, 2001)

Columns and labels:
MOLT-4 [1] = test: Inhibition of cell permeability by measuring the spectrin breakdown product in intact MOLT-4 cells; assay type: functional, cell-based; details: Homo sapiens
Summary of the method: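 Intact MOLT-4 cells (human leukemia T-cell line) had calpain activated with ionomycin. Cell permeability was read as inhibition of the spectrin breakdown product. Potency is reported as IC50.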

MOLT-4 [2] = test: Compound was tested for inhibition of cell permeability by measuring the spectrin breakdown product in intact MOLT-4 cells at 1 uM; assay type: functional; details: Homo sapiens
Summary of the method: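 In intact MOLT-4 human leukemia T cells, calpain was activated by ionomycin. Spectrin breakdown product was measured, and inhibition is given as percent at a single 1 μM test concentration.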

With `CCCC[C@H](NC(=O)[C@@H](NC(=O)OCc1ccccc1)C(C)C)C(=O)C(=O)NOCc1ccccc1` the IC50 (MOLT-4 [1]) was 500 nM.
Compound `CS(=O)(=O)N[C@H](COCc1ccccc1)C(=O)N[C@@H](Cc1ccccc1)C(=O)C(=O)NOCc1ccccc1` has an IC50 (MOLT-4 [1]) of 900 nM.
`CC(C)C[C@H](NC(=O)OCc1ccccc1)C(=O)N[C@@H](Cc1ccccc1)C(=O)C(=O)NOCc1c(F)c(F)c(F)c(F)c1F` gave an IC50 (MOLT-4 [1]) of 2900 nM.
Work on `CONC(=O)C(=O)[C@H](Cc1ccccc1)NC(=O)[C@H](CC(C)C)NC(=O)OCc1ccccc1` yielded an IC50 (MOLT-4 [1]) of 900 nM.
`CC(C)[C@@H](NC(=O)OCc1ccccc1)C(=O)N[C@@H](Cc1ccccc1)C(=O)C(=O)NOCc1ccccc1` showed an IC50 (MOLT-4 [1]) of 600 nM.
`CC(C)C[C@H](NC(=O)OCc1ccccc1)C(=O)N[C@@H](Cc1ccccc1)C(=O)C(=O)NOCc1ccccc1` gave an IC50 (MOLT-4 [1]) of 600 nM.
For `CONC(=O)C(=O)[C@H](Cc1ccccc1)NC(=O)[C@H](CC(C)C)NC(=O)[C@H](CC(C)C)NC(=O)OCc1ccccc1`, the IC50 (MOLT-4 [1]) was 200 nM.
Compound `CC(C)C[C@H](NC(=O)OCc1ccccc1)C(=O)N[C@@H](CC(C)C)C(=O)N[C@@H](Cc1ccccc1)C(=O)C(=O)NOCc1ccccc1` has an IC50 (MOLT-4 [1]) of 200 nM.
`CC(C)C[C@H](NC(=O)OCc1ccccc1)C(=O)N[C@@H](Cc1ccccc1)C(=O)C(=O)NOC1CCC(C)CC1` (stereo partly specified) was tested, and the inhibition at 1 µM (MOLT-4 [2]) was 26%.
Work on `CCONC(=O)C(=O)[C@H](Cc1ccccc1)NC(=O)[C@H](CC(C)C)NC(=O)OCc1ccccc1` yielded an IC50 (MOLT-4 [1]) of 1100 nM.
`CC(C)C[C@H](NC(=O)OCc1ccccc1)C(=O)N[C@@H](Cc1ccccc1)C(=O)C(=O)NOC(C)(C)C` gave an IC50 (MOLT-4 [1]) of 3900 nM.
